Laboratory results as given in ChEMBL document CHEMBL3046885, “Toxicity of (+)- and (-)-gossypol to the plant pathogen, Rhizoctonia solani” (2002).
Where “and” joins values, the source holds several entries; their conditions need not be identical. Equal entries are not always repeated.

Tests used:
Rhizoctonia solani [1] = assay: Antifungal activity against Rhizoctonia solani J-1 after 4 to 5 days; assay type: functional
Procedure, shortened: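 Mycelial suspension of strain J-1 (grown 3-4 days at 26-28 °C in potato dextrose broth with rifampicin, macerated in buffered defined medium, pH 6.3, 125 mM glucose). Mixed 1:1 with compound in medium/DMSO; 12 wells per concentration, DMSO controls. Incubated 48 h at 26-28 °C in dark, then plated on PDA and scored visually after 4-5 days. LD100 is the lowest concentration giving no growth. At least three assays.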

Rhizoctonia solani [2] = assay: Antifungal activity against Rhizoctonia solani J-1 after 72 hr by turbimetric assay; assay type: functional; details: read-out: ED50 (the source's name)
Procedure, shortened: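 Sieved macerated mycelium of strain J-1 was held 10 h in buffered defined medium (pH 6.3, 125 mM glucose), then mixed 1:1 with compound in medium/DMSO. Ten wells per concentration; DMSO control. Incubated at 26-28 °C in dark. OD750 was read from 72 h, every 12 h, until control OD reached 0.065-0.100. ED50 came from fractional effect versus concentration. Three plates per experiment, at least four experiments.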

| SMILES | LD100 (Rhizoctonia solani [1]) | EC50 (Rhizoctonia solani [2]; Rhizoctonia solani, J-1, 72 h) | EC50 (Rhizoctonia solani [2]) |
| --- | --- | --- | --- |
| COc1c(C)cc2c3c(c(O)c(O)c(C(C)C)c13)CO2 [DESOXHEMIGOSSYPOL-6-METHYL ETHER] | 40 µM | 2.52 µM |  |
| Cc1cc2c3c(c(O)c(O)c(C(C)C)c3c1)CO2 [DESOXYHEMIGOSSYPOL] | 41 µM | 3.52 µM |  |
| Cc1cc2c(C(C)C)c(O)c(O)c(C=O)c2c(O)c1-c1c(C)cc2c(C(C)C)c(O)c(O)c(C=O)c2c1O [GOSSYPOL] | >106 µM | 25.1 µM | 24.3 µM and 23.9 µM |
| COc1cc(O)c2c(C=O)c(O)c(O)c(C(C)C)c2c1 [HEMIGOSSYPOL-6-METHYL ETHER] | 55 µM | 13.1 µM |  |
| Cc1cc(O)c2c(C=O)c(O)c(O)c(C(C)C)c2c1 [HEMIGOSSYPOL] | 77 µM | 21.4 µM |  |
| CC1=Cc2cccc(C)c2C(=O)C1=O [O-HIBISCANONE] | 27 µM | 3.76 µM |  |
